B1: tRNA (parent)
chain: GUUCCGUUGGCGUAAUGGUAACGCGUCUCCCUCCUAAGGAGAAGACUGCGGGUUCGAGUCCCGUACGGAACG

Fewer inactive variants are shown than the library holds.

Variants of B1 are the subject of the series. The series can be described thus: yeast fitness relative to wild type (ratio to wild type); higher = fitter; tRNA-Arg(CCU), competitive growth, 37 C, YPD. In short, it runs like this: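 Start and end populations of a pooled competition were compared by 100-nucleotide paired-end sequencing of gene amplicons. The Saccharomyces cerevisiae strains carried tRNA-Arg(CCU) gene variants at the native genomic locus, synthesised with a 3% per-site mutation rate at 69 sites, and competed in YPD at 37°C for 24 hours in six parallel replicates. Darwinian fitness relative to wild type was based on the change in genotype frequencies. Genotypes required ≥ 100 starting reads, and estimates < 0.5 were set to 0.5.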
U28G U64G: the yeast fitness is 0.628. With C31U G67U, the yeast fitness is 0.952. As for C4U A37U, the yeast fitness was 0.676.

Turning to A15G C49U A69C, the yeast fitness was found to be 0.875. Under A20U C29A C30A U53G C62A stands 0.545; under G6A A45U, 0.942. Under G6A A14G G48C stands not above 0.5; under A20C G56C, 0.625; under U3C A21G A43U, 0.989. Regarding U32A C62U, the yeast fitness came to 0.645. Under U28C C34G A40G A43G C46G C55U C66U stands not above 0.5.

Consider U3C C5G A15C C27G A69U, for which the yeast fitness was not above 0.5. Under A36G C61U C66U stands 0.543; under C5U C31A C34A A36G, not above 0.5. For C24G G41A G51A, the yeast fitness was not above 0.5. With G39A A40U, the yeast fitness was 1.19. Under G17C C22G A65G stands 0.6; under C22A C49U, 1.13; under A20C A37C U53C G63C, not above 0.5. The same measure for A14G C27G C34G A37U C62U: not above 0.5. On to C5U A42C, for which the yeast fitness is 1.01. Consider G39C A69U, for which the yeast fitness worked out at 0.826. C11A U16G U53G: the yeast fitness is not above 0.5. In the case of C24A C55G C60G, the yeast fitness was found to be 0.528. The same measure for G23U A42C: 0.74; for G10C A36C A57C: not above 0.5; for C24G G39C A45G U54A C55U: not above 0.5. For the variant U3C C46U U54A, the yeast fitness is not above 0.5. For the variant U2G G6A A57G, the yeast fitness was 0.527. As to C27G C49U A65U A70G, the yeast fitness is not above 0.5. Under G12A C22A stands 1.03.

On to U16G C55U, for which the yeast fitness was 0.817. As to A15U C22G C31U C60A, the yeast fitness was not above 0.5. Under C27A A42C G67C A69C stands not above 0.5. Under A15U G38A A40C stands not above 0.5; under G38A U47C G56A, 0.673. Under G10C G12C C46A stands not above 0.5; under C5A G23A C24U U47A, not above 0.5. C30A A65C C66U: the yeast fitness was not above 0.5. With U8G A42G, the yeast fitness was found to be 0.58.

Regarding G9C U26A U47C G48A C49U G56A G67C A69G, the yeast fitness is not above 0.5. For U32C A37U G48A, the yeast fitness amounted to 0.537.

For the variant G6A C66A A69C, the yeast fitness turned out to be 0.565. Take U19C C31U: the yeast fitness was found to be 0.986. The same measure for U26A U54C: 0.817; for U32G A45C G56A C66U: not above 0.5. Under C31A G44A stands 0.792. The same measure for G12A A43G: 0.988; for U28A A45C C49A G50A: not above 0.5.

As for A37G G56A G63A, the yeast fitness is not above 0.5.

With C30A A45U C49A G50A G63U A70U, the yeast fitness was not above 0.5. The same measure for C5A A14G A43U: not above 0.5; for U26C C29G A69U: 0.572.

Turning to C4G C30U C49U, the yeast fitness worked out at 0.604. The same measure for U16A U28A C49G: not above 0.5. Under A15C U19C A37C G51A stands not above 0.5. Under C22U C31G G56U stands 0.528.

For the variant U2A C24A A42U, the yeast fitness was not above 0.5. As for G25A U53A G63A, the yeast fitness was 0.523. Regarding U19C G23C C29G A43U G50A A65C, the yeast fitness is not above 0.5.

With U8G G17A C24G C66U, the yeast fitness is not above 0.5. The same measure for C5G A14C C29A C31G G56A: not above 0.5; for C24A C29U: 0.643; for A57U A65C: 0.865. The same measure for U13A A20C C46U: 0.844; for A20G C29A: 0.705; for U3C U26C A42U: 0.939. As to G6A C31U A43U C55A, the yeast fitness was not above 0.5.

U2G U26A A43G G44C U53C: the yeast fitness was not above 0.5.

C24G G25A C34A C46G: the yeast fitness is not above 0.5. The same measure for A21G C30G A69C: 0.544. Under U7A C11U A15G A65C stands not above 0.5; under C30A U54A A69C, 0.539; under C5U U13G G44A A57U, 0.642.

Turning to G41A U47A G48C, the yeast fitness was found to be 0.6. Under C34G G44C C66A stands 0.595; under C30G G58C C66G, 0.829.

Take U7G A36C G67A: the yeast fitness was not above 0.5. The same measure for C22A G23C U32G C66G: not above 0.5; for C5G U8A G52C U53A: not above 0.5.

For G10A C24A C49G G58C, the yeast fitness was not above 0.5. For the variant G25U C29A G56C, the yeast fitness was not above 0.5. The same measure for U19A C24U G38A U54C C66A: 0.511; for C5A A37U A57G G63C: 0.733.

Consider C27U C31U G51C C66A, for which the yeast fitness is not above 0.5.

Consider C5U A15C C29U G58C, for which the yeast fitness is not above 0.5. The same measure for U16C G17C: 0.665; for U3A C11U C29A A42G A57C: not above 0.5; for C11U G38C U64G A70C: not above 0.5.

Turning to U7A C11U A40G A42U C62A, the yeast fitness is not above 0.5.

Take C34A A43U: the yeast fitness was 0.729. Under U16G stands 1; under C31A C34G A43C U47C C61U, not above 0.5. Regarding A21G C22U C29G A45C, the yeast fitness worked out at 0.515.

In the case of C11G C27A, the yeast fitness turned out to be 0.715. The same measure for G12A A21G C24G U28G C46U: 0.582; for C61A C66U A69C: 0.601. Consider C5U C31G C33G C34U G68A, for which the yeast fitness was 0.671. The same measure for A45G C55U: 0.704; for C5A G9C U47G G68U: not above 0.5; for A45U: 0.99. With C5A C24U U35C, the yeast fitness was not above 0.5.

For A37U C55A C60U, the yeast fitness was not above 0.5. Consider C4A A15G G56C C60A, for which the yeast fitness was not above 0.5.

As for G10C C11G C22A C30G U53A, the yeast fitness is 0.653. The same measure for G23A G25A A40U C61U: not above 0.5; for G10A G23C C61G: not above 0.5. Take G10C C22A U35C C60G C61U G63A: the yeast fitness was not above 0.5. On to G6A C31A U47G C62A, for which the yeast fitness was not above 0.5. Under G9C C34U C55A A57C stands not above 0.5; under C29A A43U A57C, 0.642.

For A14U C29G G67A, the yeast fitness amounted to 0.542. The same measure for A21C C31U G38A G39C C49G: not above 0.5; for C27U G44C A65U: 0.691; for A20C A45U A69U: 0.773. Turning to U2C C24U U26A U28G U54G, the yeast fitness is not above 0.5.

On to C4A G17C G23C A45C, for which the yeast fitness is 0.527. A21U G56C: the yeast fitness was determined as 0.579. The same measure for G6C C46G U54C: not above 0.5. A36G A42C G68C: the yeast fitness came out at 0.608.

As to C33A A37C G63A, the yeast fitness is not above 0.5. With G12A A21G C31A A65U A70U, the yeast fitness is not above 0.5.

For the variant C61U A65C G67A G68A, the yeast fitness was not above 0.5.

Turning to G6A G12C U16C C31U G52C A70G, the yeast fitness was found to be 0.651. Under C4U G9C C24U C30G G51A C60U G67A stands not above 0.5. On to G6A G18A, for which the yeast fitness was determined as 0.824. Under G58A U64C stands 0.976; under C5A C11G A37U C49A, 0.515.

For U26G A37C A42G G44C A45G, the yeast fitness is not above 0.5. For the variant A42U U53A, the yeast fitness came to 0.565.

In the case of C4A A20C U47A, the yeast fitness is not above 0.5. Under A21G C46U C62U stands 1.1; under C22U C29G, 0.657. The same measure for A15U A43C G48A G68C: not above 0.5; for C30U G44A C60G: not above 0.5.

A14U A15G A43C G52A G56A C62G A65G: the yeast fitness worked out at 0.607. Under U28A G50C stands 0.609; under C4U U16C A42G G58A, 0.552; under U13A C30U C33A U35C, 0.558. Under A15U G18A A37G G50A stands not above 0.5; under U7G U26C A42U C46U C66U, not above 0.5. The same measure for C5U G10A A21G A40U: not above 0.5; for U2A C46G C49U: 0.686. For A20G A21G G38C G50C, the yeast fitness is not above 0.5. Regarding C4A A14U A20C U28G C49U, the yeast fitness was not above 0.5.

Regarding U2A C61U G67C, the yeast fitness was not above 0.5. The same measure for G9A A36U: 0.677; for C62A G68A: 0.797. For G12C C27U C62G, the yeast fitness is not above 0.5.

A15U G23C A45U C62A: the yeast fitness was not above 0.5. Under G18A A57G stands 0.854; under U3G C5U U32C G41C C49U G67A, not above 0.5; under C31A G50C A70G, not above 0.5. Under A15G A42C C49A C62U A69C stands not above 0.5; under A21C A70U, 0.894; under C4U U47A C61A, 0.93. Under A15U C24A G25A U47C G52C stands not above 0.5; under C11G C27U A43C, 0.502; under U53A A57G, 0.556. As for U13C A14C C34U G38C G51A A57C C66U, the yeast fitness is not above 0.5.

Regarding C22U U35C A69C, the yeast fitness amounted to 0.565. Regarding C33G A45U C46U, the yeast fitness was not above 0.5. The same measure for U3C A43U A45G: 0.567; for G6A G12A U54C C60G: not above 0.5. Under C5U U13G C22A C29U C31A U59A C62U stands not above 0.5; under C11U U19A C60G G68A, not above 0.5; under G23C G38C C49G, 0.534.

For the origin of these results see the RNAGym collection of RNA variant scans (doi:10.1126/science.aae0568).
